The values below come from ChEMBL document CHEMBL3286362, “Farnesyltransferase inhibitors: CAAX mimetics based on different biaryl scaffolds” (Bioorg Med Chem Lett, 2014).

For test [1], the target named is T1, Protein farnesyltransferase (Homo sapiens, UniProt P49354+P49356). The experiment in a line: Inhibition of recombinant FTase (unknown origin) at 20 uM by spectrofluorimetric analysis relative to control. Type of test: protein-complex assay. Summed up:
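Fluorescence-based FTase activity assay; free acids screened at a single 20 µM concentration and percent inhibition determined.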

Test [2] can be described thus: (§1) Growth inhibition of RASMC after 72 hrs by Coulter counting analysis. It counts as functional, Rattus norvegicus. In a few lines: (§2)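 Proliferation of cultured rat aortic smooth muscle cells, with test agents given as isopropyl esters to aid membrane permeability; IC50 values derived.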
The species named for test [3] is Rattus norvegicus. The description is as §1. Type of test: functional. Summed up: as §2
Test [4] addresses T1, Protein farnesyltransferase. The test can be described thus: Inhibition of recombinant FTase (unknown origin) by spectrofluorimetric analysis. It counts as protein-complex assay.
A short description of test [5]: (§3) Inhibition of FTase-mediated RAS prenylation in RASMC after 72 hrs by Western blotting analysis. More on the design: species or system Rattus norvegicus. Summed up: (§4)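 Rat aortic SMCs incubated 72 h with 25 to 400 µM of test ester or without it, alongside simvastatin 2 µM as positive control. Total cell lysates were prepared and Ras prenylation was assessed by Western blot with anti-Ras antibody (clone RAS10).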

Test [6] is filed under the species Rattus norvegicus. The description is as §3. Summed up: as §4
Test [7] is filed under the species Rattus norvegicus. The test can be described thus: Inhibition of FTase-mediated RAS prenylation in RASMC at 2 uM after 72 hrs by Western blotting analysis. Summed up: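 Rat aortic smooth muscle cells were incubated for 72 h with or without test ester (25–400 µM) or with the HMG-CoA reductase inhibitor simvastatin (2 µM) as positive control. Total cell lysates were then prepared and Ras prenylation was assessed by western blot using an anti-Ras antibody (clone RAS10).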
On the technique in general: A western blot detects proteins with antibodies after separation by electrophoresis.

Calls of active or inactive are those of the source. The calls are words filed in the database; no cut-off is given here.

By inhibition is commonly meant how much of the control response was suppressed. In the case of `CSCC[C@H](NC(=O)c1ccc(OCC2COc3ccccc3O2)cc1-c1ccoc1)C(=O)O` (stereo not given in full), the inhibition in test [1] was found to be 48.7%.

What is called IC50 is the concentration that inhibits the measured activity by half. Compound `CSCC[C@H](NC(=O)c1ccc(OCC2COc3ccccc3O2)cc1-c1ccco1)C(=O)OC(C)C` (stereo not given in full) had an IC50 in test [2] of 99 µM.

Take `CSCC[C@H](NC(=O)c1ccc(NC(=O)Cc2csc(N)n2)cc1-c1cncc2ccccc12)C(=O)OC(C)C`: in test [2], 252 µM corresponded to half-maximal inhibition (IC50).

Compound `CSCC[C@H](NC(=O)c1ccc(OCC2COc3ccccc3O2)cc1-c1cccc2ccccc12)C(=O)OC(C)C` (stereo not given in full) returned an IC50 in test [2] of 155 µM.

In the case of `CSCC[C@H](NC(=O)c1ccc(OCC2COc3ccccc3O2)cc1-c1ccsc1)C(=O)OC(C)C` (stereo not given in full), the “growth inhibition (GI)” value in the test filed under Rattus norvegicus [3] is “inactive”.

Take `CSCC[C@H](NC(=O)c1ccc(OCC2COc3ccccc3O2)cc1-c1ccoc1)C(=O)OC(C)C` (stereo not given in full): the IC50 in test [2] came to 61 µM.

As to `CSCC[C@H](NC(=O)c1ccc(NC(=O)Cc2csc(N)n2)cc1-c1cncc2ccccc12)C(=O)O`, in test [1], the inhibition worked out at 0%.

In test [2], `CSCC[C@H](NC(=O)c1ccc(NC(=O)Cc2csc(N)n2)cc1-c1ccco1)C(=O)OC(C)C` came in with an IC50 of 110 µM.

Turning to `CSCC[C@H](NC(=O)c1ccc(OCC2COc3ccccc3O2)cc1-c1cncc2ccccc12)C(=O)OC(C)C` (stereo not given in full), the “growth inhibition (GI)” value in the test filed under Rattus norvegicus [3] is “inactive”.

As to `CSCC[C@H](NC(=O)c1ccc(NC(=O)Cc2csc(N)n2)cc1-c1ccoc1)C(=O)O`, the inhibition in test [1] came out at 98.7%. In test [4], the IC50 was 2.8 µM.

Take `CSCC[C@H](NC(=O)c1ccc(NC(=O)Cc2csc(N)n2)cc1-c1ccoc1)C(=O)OC(C)C`: the IC50 in test [2] is 259 µM; in test [5], 100 µM. Besides, the “growth inhibition (GI)” value in the test filed under Rattus norvegicus [3] is “Dose-dependent effect”. Further, the inhibition entry in the test filed under Rattus norvegicus [6] is “Dose-dependent effect”.

Compound `CSCC[C@H](NC(=O)c1ccc(NC(=O)Cc2csc(N)n2)cc1-c1cccs1)C(=O)OC(C)C` gave a 50% inhibitory concentration (IC50) in test [2] of 200 µM.

For the compound `CSCC[C@H](NC(=O)c1ccc(OCC2COc3ccccc3O2)cc1-c1cccs1)C(=O)O` (stereo not given in full), the inhibition in test [1] is 90%.

For the compound `CSCC[C@H](NC(=O)c1ccc(NC(=O)Cc2csc(N)n2)cc1-c1cccc2ccccc12)C(=O)O`, the inhibition in test [1] worked out at 90.4%.

For `CSCC[C@H](NC(=O)c1ccc(OCC2COc3ccccc3O2)cc1-c1ccco1)C(=O)O` (stereo not given in full), the inhibition in test [1] stood at 51.5%.

On to `CSCC[C@H](NC(=O)c1ccc(OCC2COc3ccccc3O2)cc1-c1cccc2ccccc12)C(=O)O` (stereo not given in full), for which, in test [1], the inhibition came out at 41.7%.

The compound `CSCC[C@H](NC(=O)c1ccc(NC(=O)Cc2csc(N)n2)cc1-c1ccsc1)C(=O)OC(C)C` gave an IC50 in test [2] of 123 µM.

For `CCC(C)(C)C(=O)O[C@H]1C[C@@H](C)C=C2C=C[C@H](C)[C@H](CC[C@@H]3C[C@@H](O)CC(=O)O3)[C@H]21`, the inhibition result in the test listed under Rattus norvegicus [7] was “Active”.

Take `CSCC[C@H](NC(=O)c1ccc(OCC2COc3ccccc3O2)cc1-c1cncc2ccccc12)C(=O)O` (stereo not given in full): the inhibition in test [1] turned out to be 14.5%.

Compound `CSCC[C@H](NC(=O)c1ccc(OCC2COc3ccccc3O2)cc1-c1cccs1)C(=O)OC(C)C` (stereo not given in full) yielded an IC50 in test [2] of 81 µM.

With `CSCC[C@H](NC(=O)c1ccc(NC(=O)Cc2csc(N)n2)cc1-c1ccsc1)C(=O)O`, the inhibition in test [1] was determined as 20.9%.

For the compound `CSCC[C@H](NC(=O)c1ccc(NC(=O)Cc2csc(N)n2)cc1-c1cccc2ccccc12)C(=O)OC(C)C`, in test [2], the IC50 was found to be 81 µM.

For the compound `CSCC[C@H](NC(=O)c1ccc(NC(=O)Cc2csc(N)n2)cc1-c1ccco1)C(=O)O`, the inhibition in test [1] came to 15.4%.

Consider `CSCC[C@H](NC(=O)c1ccc(NC(=O)Cc2csc(N)n2)cc1-c1cccs1)C(=O)O`, for which the inhibition in test [1] was 53.8%.

Consider `CSCC[C@H](NC(=O)c1ccc(OCC2COc3ccccc3O2)cc1-c1ccsc1)C(=O)O` (stereo not given in full), for which the inhibition in test [1] stood at 96.6%. Moreover, the IC50 in test [4] is 5 µM.
